“And” between values parts separate entries of the source, which are not always exact repeats. Equal entries are not always repeated.
System: HEK-293T
Assay: Multiplex assay against HEK293T
Assay type: toxicity, cell-based
Details: human, number of replicates 2
How it was run: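 Tubulin, mitochondrial-mass and membrane-permeability phenotypes are per cents of healthy-nucleus cells. Cells were gated by CellPathfinder machine learning into Hoechst high-intensity objects or normal cells, normal cells into healthy, pyknosed or fragmented nuclei, and pyknosed cells into mitotic or apoptotic. Before that, live cells stained at seeding with Hoechst33342, BioTracker Green Microtubule Cytoskeleton Dye, MitoTracker Red and Annexin V Alexa Fluor 680 were imaged on a CQ1 microscope at 37°C and 5% CO2 after compound addition.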

[1] = 12 h, 1 µM, compound concentration 1 uM
[2] = 12 h, 10 µM, compound concentration 10 uM
[3] = 24 h, 1 µM, compound concentration 1 uM
[4] = 24 h, 10 µM, compound concentration 10 uM
[5] = 48 h, 1 µM, compound concentration 1 uM
[6] = 48 h, 10 µM, compound concentration 10 uM

For `COc1cc(C(=O)NC2CCN(C)CC2)ccc1Nc1ncc(C(F)(F)F)c(NCc2ccc(C)cc2N(C)S(C)(=O)=O)n1.O=CO.O=CO`, the “Population Apoptotic (%)” value [1] was 57% and 71%, the “Population Fragmented Nuclei (%)” value [1] was 5% and 6% and the “Population Healthy Nuclei (%)” value [1] was 81% and 84%. The “Population Hoechst High Intensity Objects (%)” value [1] was 13% and 16%, the “Population Membrane Permeable-Phenotype (%)” value [1] was 4% and 0% and the “Population Mitochondria Different-Phenotype (%)” value [1] was 50% and 59%. The “Population Mitotic Cells (%)” value [1] was 42% and 28%, the “Population Normal (%)” value [1] was 86% and 83% and the “Population Pyknosed Nuclei (%)” value [1] was 13% and 9%. For the same compound, the “Population Tubulin-Different-Phenotype (%)” value [1] was 89% and 95%, the “Total Cell Count” value [1] was 378 and 461 and the “Population Apoptotic (%)” value [2] was 86% and 89%. The “Population Fragmented Nuclei (%)” value [2] was 7% and 6%, the “Population Healthy Nuclei (%)” value [2] was 45% and 62% and the “Population Hoechst High Intensity Objects (%)” value [2] was 23%. For the same compound, the “Population Membrane Permeable-Phenotype (%)” value [2] was 6% and 0%, the “Population Mitochondria Different-Phenotype (%)” value [2] was 74% and 85% and the “Population Mitotic Cells (%)” value [2] was 13% and 10%. The “Population Normal (%)” value [2] was 76%, the “Population Pyknosed Nuclei (%)” value [2] was 47% and 31% and the “Population Tubulin-Different-Phenotype (%)” value [2] was 87% and 92%. The “Total Cell Count” value [2] was 288 and 266, the “Population Apoptotic (%)” value [3] was 73% and 60% and the “Population Fragmented Nuclei (%)” value [3] was 9% and 10%. The “Population Healthy Nuclei (%)” value [3] was 83% and 80%, the “Population Hoechst High Intensity Objects (%)” value [3] was 12% and the “Population Membrane Permeable-Phenotype (%)” value [3] was 5% and 1%. The “Population Mitochondria Different-Phenotype (%)” value [3] was 17%, the “Population Mitotic Cells (%)” value [3] was 26% and 40% and the “Population Normal (%)” value [3] was 87%. The “Population Pyknosed Nuclei (%)” value [3] was 7% and 8%, the “Population Tubulin-Different-Phenotype (%)” value [3] was 70% and 79% and the “Total Cell Count” value [3] was 658 and 751. The “Population Apoptotic (%)” value [4] was 84% and 81%, the “Population Fragmented Nuclei (%)” value [4] was 8% and 3% and the “Population Healthy Nuclei (%)” value [4] was 35% and 51%. For the same compound, the “Population Hoechst High Intensity Objects (%)” value [4] was 22% and 23%, the “Population Membrane Permeable-Phenotype (%)” value [4] was 7% and 5% and the “Population Mitochondria Different-Phenotype (%)” value [4] was 71% and 68%. The “Population Mitotic Cells (%)” value [4] was 15% and 18%, the “Population Normal (%)” value [4] was 77% and 76% and the “Population Pyknosed Nuclei (%)” value [4] was 55% and 44%. For the same compound, the “Population Tubulin-Different-Phenotype (%)” value [4] was 86% and 95%, the “Total Cell Count” value [4] was 363 and 344 and the “Population Apoptotic (%)” value [5] was 41% and 21%. The “Population Fragmented Nuclei (%)” value [5] was 15% and 16%, the “Population Healthy Nuclei (%)” value [5] was 81% and 79% and the “Population Hoechst High Intensity Objects (%)” value [5] was 16% and 14%. The “Population Membrane Permeable-Phenotype (%)” value [5] was 1% and 3%, the “Population Mitochondria Different-Phenotype (%)” value [5] was 3% and 1% and the “Population Mitotic Cells (%)” value [5] was 58% and 78%. The “Population Normal (%)” value [5] was 83% and 85%, the “Population Pyknosed Nuclei (%)” value [5] was 3% and the “Population Tubulin-Different-Phenotype (%)” value [5] was 51% and 37%. The “Total Cell Count” value [5] was 1721 and 1697, the “Population Apoptotic (%)” value [6] was 82% and 77% and the “Population Fragmented Nuclei (%)” value [6] was 8% and 4%. The “Population Healthy Nuclei (%)” value [6] was 22% and 25%, the “Population Hoechst High Intensity Objects (%)” value [6] was 25% and 22% and the “Population Membrane Permeable-Phenotype (%)” value [6] was 4% and 2%. For the same compound, the “Population Mitochondria Different-Phenotype (%)” value [6] was 55% and 76%, the “Population Mitotic Cells (%)” value [6] was 17% and 22% and the “Population Normal (%)” value [6] was 74% and 77%. For the same compound, the “Population Pyknosed Nuclei (%)” value [6] was 68% and 69%, the “Population Tubulin-Different-Phenotype (%)” value [6] was 93% and 95% and the “Total Cell Count” value [6] was 374 and 336.
In the case of `CC1(C)C(=O)N([C@H]2CCc3c(O)cccc32)c2nc(Nc3cccc(CN4CCCC4)c3)ncc21`, the “Population Apoptotic (%)” value [1] is reported as 51% and 69%, the “Population Fragmented Nuclei (%)” value [1] is reported as 1% and 2% and the “Population Healthy Nuclei (%)” value [1] is reported as 83% and 87%. The “Population Hoechst High Intensity Objects (%)” value [1] was 19% and 21%, the “Population Membrane Permeable-Phenotype (%)” value [1] was 1% and the “Population Mitochondria Different-Phenotype (%)” value [1] was 70% and 76%. The “Population Mitotic Cells (%)” value [1] was 48% and 30%, the “Population Normal (%)” value [1] was 80% and 78% and the “Population Pyknosed Nuclei (%)” value [1] was 14% and 10%. For the same compound, the “Population Tubulin-Different-Phenotype (%)” value [1] was 89% and 94%, the “Total Cell Count” value [1] was 252 and 277 and the “Population Apoptotic (%)” value [2] was 80% and 74%. The “Population Fragmented Nuclei (%)” value [2] was 1% and 2%, the “Population Healthy Nuclei (%)” value [2] was 80% and 77% and the “Population Hoechst High Intensity Objects (%)” value [2] was 18% and 19%. For the same compound, the “Population Membrane Permeable-Phenotype (%)” value [2] was 2% and 0%, the “Population Mitochondria Different-Phenotype (%)” value [2] was 93% and 97% and the “Population Mitotic Cells (%)” value [2] was 19% and 25%. For the same compound, the “Population Normal (%)” value [2] was 81% and 80%, the “Population Pyknosed Nuclei (%)” value [2] was 17% and 20% and the “Population Tubulin-Different-Phenotype (%)” value [2] was 96% and 97%. The “Total Cell Count” value [2] was 216 and 218, the “Population Apoptotic (%)” value [3] was 88% and 33% and the “Population Fragmented Nuclei (%)” value [3] was 4% and 3%. The “Population Healthy Nuclei (%)” value [3] was 88% and 86%, the “Population Hoechst High Intensity Objects (%)” value [3] was 17% and 25% and the “Population Membrane Permeable-Phenotype (%)” value [3] was 2% and 3%. The “Population Mitochondria Different-Phenotype (%)” value [3] was 60% and 63%, the “Population Normal (%)” value [3] was 82% and 74% and the “Population Pyknosed Nuclei (%)” value [3] was 7% and 9%. For the same compound, the “Population Tubulin-Different-Phenotype (%)” value [3] was 92% and 89%, the “Total Cell Count” value [3] was 296 and 243 and the “Population Apoptotic (%)” value [4] was 90% and 88%. The “Population Fragmented Nuclei (%)” value [4] was 4% and 3%, the “Population Healthy Nuclei (%)” value [4] was 77% and 75% and the “Population Hoechst High Intensity Objects (%)” value [4] was 21%. The “Population Membrane Permeable-Phenotype (%)” value [4] was 3% and 1%, the “Population Mitochondria Different-Phenotype (%)” value [4] was 94% and 96% and the “Population Mitotic Cells (%)” value [4] was 9% and 11%. The “Population Normal (%)” value [4] was 78%, the “Population Pyknosed Nuclei (%)” value [4] was 18% and 21% and the “Population Tubulin-Different-Phenotype (%)” value [4] was 96% and 94%. For the same compound, the “Total Cell Count” value [4] was 220 and 205, the “Population Apoptotic (%)” value [5] was 61% and 45% and the “Population Fragmented Nuclei (%)” value [5] was 7% and 6%. For the same compound, the “Population Healthy Nuclei (%)” value [5] was 87% and 89%, the “Population Hoechst High Intensity Objects (%)” value [5] was 20% and 17% and the “Population Membrane Permeable-Phenotype (%)” value [5] was 2% and 0%. For the same compound, the “Population Mitochondria Different-Phenotype (%)” value [5] was 26% and 29%, the “Population Mitotic Cells (%)” value [5] was 38% and 54% and the “Population Normal (%)” value [5] was 79% and 82%. For the same compound, the “Population Pyknosed Nuclei (%)” value [5] was 4%, the “Population Tubulin-Different-Phenotype (%)” value [5] was 84% and 87% and the “Total Cell Count” value [5] was 362 and 302. For the same compound, the “Population Apoptotic (%)” value [6] was 88% and 89%, the “Population Fragmented Nuclei (%)” value [6] was 3% and 1% and the “Population Healthy Nuclei (%)” value [6] was 71% and 74%. For the same compound, the “Population Hoechst High Intensity Objects (%)” value [6] was 22% and 24%, the “Population Membrane Permeable-Phenotype (%)” value [6] was 0% and the “Population Mitochondria Different-Phenotype (%)” value [6] was 94%. The “Population Mitotic Cells (%)” value [6] was 11% and 10%, the “Population Normal (%)” value [6] was 77% and 75% and the “Population Pyknosed Nuclei (%)” value [6] was 24%. For the same compound, the “Population Tubulin-Different-Phenotype (%)” value [6] was 98% and 97% and the “Total Cell Count” value [6] was 227 and 202.

From ChEMBL document CHEMBL5303300, “EUbOPEN Chemogenomics Library - Multiplex” (2023)
